Source: PMC9790683 (Birth Defects Research, 2022)
“And” between values parts separate entries of the source, which are not always exact repeats. Equal entries are not always repeated. Where two headings read alike, the source gives them in different places.

Legend:
[1] = IVIVE, rat EAD with httk.PBTK model; conditions: oral; for EAD using Httk.PBTK model, using nominal dTP Conc.: Cmax = dTP; for EAD using Httk.PBTK model, using free medium Conc.: Cmax = free medium dTP
Procedure, shortened: (§1)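 Reverse dosimetry used the generic PBTK model from httk R package v1.8.1: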

[2] = IVIVE, rat EAD with one‐compartment PPK model; conditions: oral; for EAD using PPK model, using nominal dTP Conc.: Css = dTP; for EAD using PPK model, using free medium Conc.: Css = free medium dTP
Procedure, shortened: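 Rat one-compartment population PK model assuming 100% absorption. Total clearance was hepatic plus renal (passive glomerular filtration), with inputs of plasma unbound fraction and hepatocyte Clint (predicted or experimental). Monte Carlo simulation of 10,000 individuals gave the upper 95th percentile steady-state plasma concentration. EAD was the dose giving total Css equal to the nominal dTP or Armitage-model free medium concentration.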

[3] = test system: human iPS cells (HYR0103, ATCC ACS‐1007); test: devTOX quickPredict; type: cell-based; conditions: threshold 0.85, 48 hours; for TP: cell viability; for dTP: o/c ratio
Procedure, shortened: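 Human iPS cells exposed across a concentration range. Ornithine and cystine abundance measured, and ornithine/cystine ratio calculated at each concentration. dTP is the concentration, interpolated from the ratio response curve, where the ratio drops below a predefined developmental-toxicity threshold set from pharmaceuticals of known human teratogenicity. TP is the concentration where viability falls below the same threshold. Nominal values converted to free-medium concentration by mass-balance model.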

rat dams and fetuses = conditions: cited from earlier work; for Developmental toxicity LEL: rat, oral repeat dosing, maternal and fetal LELs combined, ref Table 2 sources
[4] = cited from earlier work; for Range of all human OEDs reported: across all in vitro assays (OEDall); for Range of all human OEDs reported / Range of human OEDs estimated from most sensitive endpoints: ref OECD, 2020; for Range of human OEDs estimated from most sensitive endpoints: most sensitive endpoint in each in vitro model (OEDnarrow)
[5] = IVIVE, human EAD with httk.PBTK model; conditions: oral
Procedure, shortened: as §1

[6] = IVIVE, human EAD with GastroPlus pregnancy PBPK model; conditions: for EAD, GP.pregancy model, Maternal plasma Cmax, free medium concentration / EAD, GP.pregancy model, Maternal plasma Cmax, nominal dTP: human pregnancy, 12 weeks gestation
[7] = EAD by linear extrapolation of clinical dose‐Cmax data; conditions: human, linear extrapolation of clinical dose‐Cmax data from PharmaPendium
Procedure, shortened: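 Clinical dose–plasma Cmax data for the reference teratogen were taken from PharmaPendium. Dose giving Cmax equal to the in vitro dTP concentration was found by linear extrapolation. dTP is the interpolated concentration where the ornithine/cystine ratio curve in the human iPS cell devTOX qP assay falls below the predefined threshold.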

[8] = from CALUX Min EC10 cell-total, ref OECD 2020
[9] = from UKN1 HDAC inhibition EC10, ref OECD 2020
[10] = from ZET pericardial and/or yolk oedema Total embryo EC10, ref OECD 2020
[11] = from mEST HDAC inhibition, day 10 EC10, ref OECD 2020
[12] = Wistar, drinking water, GD 6–19, ref Pennanen et al. (1992)
[13] = Sprague–Dawley, corn oil gavage, GD 6–15, ref Narotsky et al., 1994

Structure (SMILES) | EAD using Httk.PBTK model, using nominal dTP Conc. [1] | EAD using Httk.PBTK model, using free medium Conc. [1] | EAD using PPK model, using nominal dTP Conc. [2] | EAD using PPK model, using free medium Conc. [2] | TP [3] | dTP [3] | Developmental toxicity LEL (rat dams and fetuses) | Range of all human OEDs reported [4] | Human OED_max fu model [4, 8] | Human OED_max fu model [4, 9] | Human OED_max fu model [4, 10] | Human OED_max fu model [4, 11] | Range of human OEDs estimated from most sensitive endpoints [4] | EAD, Httk.PBTK model, free medium concentration [5] | EAD, Httk.PBTK model, nominal dTP [5] | EAD, GP.pregancy model, Maternal plasma Cmax, free medium concentration [6] | EAD, GP.pregancy model, Maternal plasma Cmax, nominal dTP [6] | further results
C=CCC(CCC)C(=O)O (stereo not shown) [4‐ene‐VPA, 2‐Propyl‐4‐pentenoic acid] | 77.1 mg/kg/day | 61.7 mg/kg/day | 119.6 mg/kg/day | 95.7 mg/kg/day | 636 µM | 611 µM |  |  |  |  |  |  |  |  |  |  |  | 
CCCC(C)(C)C(=O)O [DMPA, 2,2‐Dimethylpentanoic acid] | 388.3 mg/kg/day | 209.7 mg/kg/day | 936.6 mg/kg/day | 505.8 mg/kg/day | 1,745 μM | 784 µM |  |  |  |  |  |  |  |  |  |  |  | 
CCC(CC)C(=O)O [EBA, 2‐Ethylbutyric acid] | 517.4 mg/kg/day | 431.8 mg/kg/day | 2,708.3 mg/kg/day | 2,260.4 mg/kg/day |  | 1,071 μM | 150 mg/kg/day | 34.4–826.6 | 35.8 mg/kg | 161.4 mg/kg | 53.3 mg/kg | 357.8 mg/kg | 35.8–357.8 | 404.5 mg/kg/day | 484.7 mg/kg/day | 127.8 mg/kg/day | 153.2 mg/kg/day | 
CCCCC(CC)C(=O)O (stereo not shown) [EHA, 2‐Ethylhexanoic acid] | 77.3 mg/kg/day | 36.9 mg/kg/day | 95.3 mg/kg/day | 45.5 mg/kg/day | 390 µM | 399 µM | 100 to 600 mg/kg/day | 0.74–901.3 |  |  |  |  |  | 22.4 mg/kg/day | 47.0 mg/kg/day | 6.7 mg/kg/day | 14.1 mg/kg/day | LEL: Fetal toxicity (rat dams and fetuses; [12]): 100 mg/kg/day; LEL: Maternal toxicity (rat dams and fetuses; [12]): 600 mg/kg/day; Human OED_max fu model ([4]; human): 4.8 mg/kg
CCCCCC(=O)O [HA, Hexanoic acid] | 652.7 mg/kg/day | 515.6 mg/kg/day | 2,921.8 mg/kg/day | 2,308.2 mg/kg/day | 1,022 μM | 838 µM |  |  |  |  |  |  |  |  |  |  |  | 
CCCCC(C)C(=O)O (stereo not shown) [MHA, 2‐Methylhexanoic acid] | 331.4 mg/kg/day | 205.5 mg/kg/day | 924.3 mg/kg/day | 573.1 mg/kg/day | 1,631 μM | 976 µM |  | 2.3–928.4 | 2.3 mg/kg | 254.8 mg/kg | 55.1 mg/kg | 286.3 mg/kg | 2.3–286.3 | 176.0 mg/kg/day | 285.5 mg/kg/day | 36.5 mg/kg/day | 59.12 mg/kg/day | 
CCCC(C)C(=O)O (stereo not shown) [MPA, 2‐Methylpentanoic acid] | 574.2 mg/kg/day | 467.4 mg/kg/day | 2,957.1 mg/kg/day | 2,407.2 mg/kg/day |  | 1,248 μM | 188 mg/kg/day | 35.2–1,353.3 | 37.3 mg/kg | 186.6 mg/kg | 84.5 mg/kg | 261.1 mg/kg | 37.3–261.1 | 440.6 mg/kg/day | 541.2 mg/kg/day | 135.8 mg/kg/day | 166.9 mg/kg/day | LEL: Maternal toxicity (rat dams and fetuses; [13]): 188 mg/kg/day
C=CCCC(=O)O [PA, 4‐Pentenoic acid] | 147.7 mg/kg/day | 145.2 mg/kg/day | 947.1 mg/kg/day | 931.1 mg/kg/day | 719 µM | 913 µM | 50 to 75 mg/kg/day |  |  |  |  |  |  |  |  |  |  | LEL: Fetal toxicity (rat dams and fetuses; [13]): 50 mg/kg/day
CCCCCC(CCC)C(=O)O (stereo not shown) [PHA, 2‐Propylheptanoic acid] | 39.5 mg/kg/day | 9.1 mg/kg/day | 27.5 mg/kg/day | 6.3 mg/kg/day | 425 µM | 546 µM |  |  |  |  |  |  |  |  |  |  |  | 
CCCC(CCC)C(=O)O [VPA, Valproic acid, reference compound] | 13.5 mg/kg/day | 5.8 mg/kg/day | 33.3 mg/kg/day | 14.3 mg/kg/day | 318 µM | 236 µM | 200 mg/kg/day and 200 to 400 mg/kg/day | 0.11–51.9 | 3.2 mg/kg | 3 mg/kg | 2.8 mg/kg | 2 mg/kg | 0.11–3.2 | 4.5 mg/kg/day | 10.4 mg/kg/day | 2.7 mg/kg/day | 6.4 mg/kg/day | EAD based on Clinical PK data [7]: 4.6 mg/kg/day; LEL: Fetal toxicity (rat dams and fetuses; Sprague–Dawley, GD 8–17, dose range 0–800, ref Binkerd et al., 1988): 200 mg/kg/day; LEL: Fetal toxicity (rat dams and fetuses; [13]): 200 mg/kg/day; LEL: Maternal toxicity (rat dams and fetuses; [13]): 400 mg/kg/day; range of EADs derived from the in vitro dTP concentration ([6]; human, across all models, nominal and free): 2.7 to 24.4 mg/kg/day
